Assay results published in ChEMBL document CHEMBL1153913, “5-Arylidene-2-phenylimino-4-thiazolidinones as PTP1B and LMW-PTP inhibitors” (Bioorg Med Chem, 2009).

How the values were obtained:
[1] = target: T1, Tyrosine-protein phosphatase non-receptor type 1 (Homo sapiens, UniProt P18031); assay: Inhibition of GST-tagged human PTP1B
T1 sequence (P18031 whole entry): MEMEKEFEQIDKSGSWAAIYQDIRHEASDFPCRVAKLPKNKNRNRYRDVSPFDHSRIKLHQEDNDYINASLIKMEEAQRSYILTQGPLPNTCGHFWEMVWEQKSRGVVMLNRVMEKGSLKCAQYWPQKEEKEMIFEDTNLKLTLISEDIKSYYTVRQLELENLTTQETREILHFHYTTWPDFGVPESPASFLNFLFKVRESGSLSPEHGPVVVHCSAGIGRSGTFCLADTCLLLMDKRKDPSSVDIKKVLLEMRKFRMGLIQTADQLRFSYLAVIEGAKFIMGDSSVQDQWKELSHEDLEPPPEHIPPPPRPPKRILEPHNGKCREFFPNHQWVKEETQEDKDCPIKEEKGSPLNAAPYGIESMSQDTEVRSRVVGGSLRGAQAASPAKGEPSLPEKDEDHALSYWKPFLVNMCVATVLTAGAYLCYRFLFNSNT
Method in brief: (§1)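 p-Nitrophenylphosphate hydrolysis at 37 °C in pH 7.0 buffer with 0.075 M β,β-dimethylglutarate, 1 mM EDTA and 5 mM DTT. The enzyme was added to start the reaction, which was stopped with 1 M KOH. Released p-nitrophenolate was read at 400 nm. Initial rates were measured in triplicate with substrate fixed at each PTP's Km. IC50 was fitted from Vi/V0 = IC50/(IC50+[I]).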

[2] = target: T2, Low molecular weight phosphotyrosine protein phosphatase (Saccharomyces cerevisiae S288c, UniProt P40347); assay: Inhibition of Saccharomyces cerevisiae Ltp1; method in brief: as §1
T2 sequence (P40347 whole entry): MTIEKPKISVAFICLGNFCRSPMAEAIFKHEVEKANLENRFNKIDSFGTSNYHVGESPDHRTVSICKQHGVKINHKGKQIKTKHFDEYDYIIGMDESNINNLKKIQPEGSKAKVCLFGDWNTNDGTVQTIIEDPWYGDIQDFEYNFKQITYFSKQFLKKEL

[3] = target: Low molecular weight PTP, IF2 isoform (Homo sapiens); assay: Inhibition of GST-tagged human LMW PTP1B IF2 isoform
[4] = target: T3, Low molecular weight phosphotyrosine protein phosphatase (Homo sapiens, UniProt P24666); assay: Inhibition of GST-tagged human LMW PTP1B IF1 isoform; method in brief: as §1
T3 sequence (P24666 whole entry): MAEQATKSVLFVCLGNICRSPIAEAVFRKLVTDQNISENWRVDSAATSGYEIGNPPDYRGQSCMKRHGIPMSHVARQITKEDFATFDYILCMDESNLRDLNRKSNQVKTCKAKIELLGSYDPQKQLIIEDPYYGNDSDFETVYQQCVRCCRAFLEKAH

| Compound | IC50 [1] | IC50 [2] | IC50 [3] | IC50 [4] |
| --- | --- | --- | --- | --- |
| O=C(O)c1ccc(CN2C(=O)/C(=C/c3cccc4ccccc34)S/C2=N\c2ccccc2)cc1 | 14 µM | > 500 µM | – | – |
| O=C(O)c1ccc(CN2C(=O)/C(=C/c3ccc(O)cc3)S/C2=N\c2ccccc2)cc1 | 30.1 µM | 195 µM | 270 µM | 47.7 µM |
| COc1cc(/C=C2\S/C(=N\c3ccccc3)N(Cc3ccc(C(=O)O)cc3)C2=O)ccc1O | 33.7 µM | > 250 µM | – | – |
| O=C(O)c1ccc(CN2C(=O)/C(=C/c3ccc(Oc4ccccc4)cc3)S/C2=N\c2ccccc2)cc1 | 1.1 µM | 6.3 µM | – | – |
| O=C(O)c1ccc(CN2C(=O)/C(=C/c3cccc(O)c3)S/C2=N\c2ccccc2)cc1 | 35.4 µM | > 250 µM | > 250 µM | 62.5 µM |
| O=C(O)c1ccc(CN2C(=O)/C(=C/c3ccc4ccccc4c3)S/C2=N\c2ccccc2)cc1 | 1.9 µM | 27.6 µM | 13.8 µM | 3.7 µM |
| O=C(O)c1ccc(CN2C(=O)/C(=C/c3ccc(O)c(C(=O)O)c3)S/C2=N\c2ccccc2)cc1 | 19.5 µM | 345 µM | – | – |
| O=C(O)c1ccc(CN2C(=O)/C(=C/c3ccc(OCc4ccccc4)cc3)S/C2=N\c2ccccc2)cc1 | 1.1 µM | 15.9 µM | – | – |
| O=C(O)c1ccc(CN2C(=O)/C(=C/c3cccc(OCc4ccccc4)c3)S/C2=N\c2ccccc2)cc1 | 3.8 µM | 12.9 µM | – | – |
| O=C(O)c1ccc(CN2C(=O)/C(=C/c3cccc(Oc4ccccc4)c3)S/C2=N\c2ccccc2)cc1 | 1.9 µM | 11.1 µM | – | – |
| COc1ccc(/C=C2\S/C(=N\c3ccccc3)N(Cc3ccc(C(=O)O)cc3)C2=O)cc1O | 32.1 µM | > 250 µM | – | – |
